According to ChEMBL document CHEMBL3997810, “A Novel Potent Anticancer Compound Optimized from a Natural Oridonin Scaffold Induces Apoptosis and Cell Cycle Arrest through the Mitochondrial Pathway” (J Med Chem, 2017):
Calls of active or inactive are those of the source. The rule behind the calls is not given here.

Columns and labels:
MCF7 [1] = assay: Induction of apoptosis in human MCF7 cells assessed as early apoptotic cells at 0.125 uM after 24 hrs by Annexin-V FITC/propidium iodide staining based flow cytometry (reference value: 2.65%); type: functional
MCF7 [2] = assay: Cell cycle arrest in human MCF7 cells assessed as accumulation at S phase at 1 uM after 48 hrs by propidium iodide staining based flow cytometry (reference value: 37.18%); type: functional
How it was run: (§1)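 MCF-7 cells, 5 × 10^4 per well, seeded overnight, then exposed to 0.125–1 μM compound, or DMSO, for 48 h. Ethanol-fixed (70%, −20 °C, 12 h) and stained with PI/RNase at 37 °C for 30 min. Phase distribution determined by flow cytometry.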

Mus musculus = assay: Toxicity in Balb/c nude mouse xenografted with human MCF7 cells assessed as morphological changes in lungs at 20 mg/kg/day, iv for 4 weeks by hematoxylin and eosin staining based microscopic method; type: organism-based; conditions: in vivo, 672 h
How it was run: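 Male BALB/c nude mice aged six weeks received 1 × 10^6 MCF-7 cells subcutaneously in the right flank. After 7 d they were randomized and dosed 20 mg/kg iv once daily in 10% DMF/2% poloxamer/88% saline; saline control. Heart, liver, spleen, lung and kidney were fixed in 4% paraformaldehyde, paraffin-embedded, sectioned at 5 μm, H&E stained and examined microscopically.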

Bel-7402 [3] = assay: Cell cycle arrest in human Bel7402 cells assessed as accumulation at S phase at 4 uM after 48 hrs by propidium iodide staining based flow cytometry (reference value: 8.78%); type: functional
MCF7 [4] = assay: Downregulation of cdc2 protein expression in human MCF7 cells after 48 hrs by Western blot method; type: functional, cell-based
How it was run: (§2)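 MCF-7 cells exposed to 0–1 μM compound for 48 h, then lysed on ice. Lysate (20 μg protein) run on 8–12% SDS-PAGE and transferred to PVDF. Probed overnight at 4 °C with primary antibodies, then fluorescent secondaries. Band densities normalized to β-actin. Mean ± SD of three independent experiments.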

[5] = Antiproliferative activity against human NCI-H460/MX20 cells after 48 hrs by MTT assay; type: functional, cell-based; conditions: NCI-H460/MX20, 48 h
How it was run: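 Colorimetric MTT assay. KB-3-1, NCI-H460 and Bel-7404 cells were seeded at 4000 cells/well; resistant KB/CP4, NCI-H460/MX20 and Bel-7404/CP20 were seeded at 7000 cells/well. Cells were pre-incubated 24 h at 37 °C, 5% CO2, then exposed to a compound concentration series for 48 h with DMSO ≤0.25%. Absorbance read at 570 nm. Quadruplicate wells, three repeats; means ± SD.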

Bel-7402 [6] = assay: Cell cycle arrest in human Bel7402 cells assessed as accumulation at S phase at 1 uM after 48 hrs by propidium iodide staining based flow cytometry (reference value: 8.78%); type: functional
MCF7 [7] = assay: Cell cycle arrest in human MCF7 cells assessed as accumulation at G2/M phase at 0.25 uM after 48 hrs by propidium iodide staining based flow cytometry (reference value: 13.05%); type: functional; how it was run: as §1
Bel-7402 [8] = assay: Cell cycle arrest in human Bel7402 cells assessed as accumulation at G2/M phase at 4 uM after 48 hrs by propidium iodide staining based flow cytometry (reference value: 56.61%); type: functional
MCF7 [9] = assay: Cell cycle arrest in human MCF7 cells assessed as accumulation at G1 phase at 1 uM after 48 hrs by propidium iodide staining based flow cytometry (reference value: 49.77%); type: functional; how it was run: as §1
MCF7 [10] = assay: Antitumor activity against human MCF7 cells xenografted in Balb/c nude mouse assessed as tumor growth inhibition at 20 mg/kg/day, iv for 4 weeks relative to control; type: functional; conditions: 672 h, read-out: TGI
How it was run: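 Six-week-old male BALB/c nude mice received 1 × 10^6 MCF-7 cells subcutaneously in the right flank. After 7 d of tumor growth, mice were randomized into groups of six. Dosing was 20 mg/kg iv once daily for 28 days in 10% DMF/2% poloxamer/88% saline. Tumor volume (L × W²/2) and body weight were recorded every 2 days. Inhibition = (1 − mean treated/control tumor weight) × 100%.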

MCF7 [11] = assay: Induction of apoptosis in human MCF7 cells assessed as decrease in Bcl2 protein expression at 0.5 to 1 uM after 48 hrs by Western blot method; type: functional, cell-based; how it was run: as §2
MCF7 [12] = assay: Induction of apoptosis in human MCF7 cells assessed as necrotic cells at 0.125 uM after 24 hrs by Annexin-V FITC/propidium iodide staining based flow cytometry (reference value: 0.102%); type: functional
[13] = Selectivity ratio of IC50 for human L02 cells to IC50 for human Bel7402 cells

Q: What does the source list for `C=C1C(=O)[C@]23[C@H](OC(=O)/C=C/c4ccccc4)[C@H]1CC[C@H]2[C@]12C=CCC(C)(C)[C@H]1[C@H](O)[C@]3(O)OC2`?
A: Activity (MCF7 [1]): 4.64%; Activity (MCF7 [2]): 30.01%; Activity (Mus musculus): Non-Toxic; Activity (Bel-7402 [3]): 9.55%; Activity (MCF7 [4]): Dose-dependent effect; IC50 [5]: 13.6 µM; Activity (Bel-7402 [6]): 8.51%; Activity (MCF7 [7]): 16.73%; Activity (Bel-7402 [8]): 63.11%; Activity (MCF7 [9]): 35.75%; inhibition in vivo at 20 mg/kg/day (MCF7 [10]): 69.8%; Activity (MCF7 [11]): Active; Activity (MCF7 [12]): 1.14%; Ratio IC50 [13]: 4.07
